Screening data from PubChem BioAssay.
TNAP inh hiacc: inhibitors of human TNAP at high phosphate acceptor concentration; purified TNAP, CDP-star luminescence, 1 M DEA; inhibition, % at 20 µM; 0.03% of 200,000 active; AID 1135;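 active = over 50% inhibition of tissue-nonspecific alkaline phosphatase at 20 µM in the single-dose screen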;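 note: plate controls were DMSO wells for no effect and EDTA-quenched wells as full inhibition for full effect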
Target sequence (P05186 whole entry, looked up): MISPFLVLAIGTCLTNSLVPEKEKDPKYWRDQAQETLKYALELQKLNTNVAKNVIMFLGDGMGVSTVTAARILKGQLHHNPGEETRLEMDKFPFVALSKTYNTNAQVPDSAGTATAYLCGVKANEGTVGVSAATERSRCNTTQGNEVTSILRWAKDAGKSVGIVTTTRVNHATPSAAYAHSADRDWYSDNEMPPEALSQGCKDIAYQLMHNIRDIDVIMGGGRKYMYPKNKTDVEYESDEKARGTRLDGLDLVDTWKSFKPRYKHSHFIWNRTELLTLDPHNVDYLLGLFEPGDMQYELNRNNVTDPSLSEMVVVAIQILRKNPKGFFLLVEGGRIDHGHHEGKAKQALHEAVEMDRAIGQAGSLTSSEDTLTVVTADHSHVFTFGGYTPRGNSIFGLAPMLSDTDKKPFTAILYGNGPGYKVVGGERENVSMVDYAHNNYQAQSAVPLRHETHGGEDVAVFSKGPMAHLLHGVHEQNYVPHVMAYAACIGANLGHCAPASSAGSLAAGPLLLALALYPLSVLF
PKD1 kinase inh: PKD1 (human) kinase inhibition; 0.056% of 200,000 active; PKD1 kinase fluorescence polarization assay; AID 797; inhibition, % (concentration not given with the values); Q15139; in the data active = inhibition above about 50%
Arbovirus anti: blocks arbovirus infection. inhibition, % at 10 µM. arbovirus infection cell-based antiviral screen. 0.37% of 200,000 active; in the data active = inhibition above about 30%
TNAP inh no acc: blocks human TNAP activity with no phosphate acceptor present. AID 1012. 0.26% of 200,000 active. inhibition, % at 20 µM. P05186. purified TNAP, CDP-star luminescence, 30 min;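 active = tissue-nonspecific alkaline phosphatase inhibition above about 50% at 20 µM in the single-dose screen, limit read from the data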;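 note: 0% = DMSO negative control and 100% = EDTA positive control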
TNAP act hiacc: TNAP (human) activation, high acceptor; purified TNAP, CDP-star luminescence, 1 M DEA, 30 min; active compounds read high; 0 = EDTA background, 1 = DMSO-only activity; AID 1136; 200,000 tested, under 10 active; P05186; activation factor at 20 µM;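 active = activation factor at least 2 at 20 µM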
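Control set: EDTA negative control, DMSO positive control / Assay system: human TNAP / Quantity: TNAP 1/800 final / Evaluation: TNAP activation factor scaled between EDTA and DMSO control wells / Measured by: luminescent substrate turnover signal / Compound dosing: one dose, 20 µM / Times: 30 min enzyme reaction at room temperature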
The depositor's hits bear a star; . = no result given; ! = not confirmed by another sample. Only some compounds are listed: those with a hit (about 0.72% of all), similar ones and a draw of the others.

SMILES	TNAP inh hiacc	PKD1 kinase inh	Arbovirus anti	TNAP inh no acc	TNAP act hiacc
O=C(O)c1n[nH]c2c1CCCC2	-3.4	-3.7	2.6	12.8	1
Cc1cccc(-n2c(=O)c3c4c(sc3n3c(=S)[nH]nc23)CCC4)c1	4.9	-3.8	33.9*	16.5	1
O=C(Cc1ccc(F)cc1)Nc1nnc(SCC(=O)NC2CCCC2)s1	-5.9	-6.9	-3.0	-66.1	1.1
COc1ccccc1-c1cc(-c2cc(Cl)ccc2O)n[nH]1	-1.4	-18.9	1.9	-8.8	1
NC(=O)COc1ncn(-c2ccccc2)n1	-3.4	-6.6	-1.3	-17.8	1
COc1ccc(C(=O)Nn2c(SCc3cccc([N+](=O)[O-])c3)nc3ccccc3c2=O)cc1	-3.4	2.6	3.0	-6.6	1
O=C(/C=C/c1ccco1)Nc1cc(Cl)ccc1C(=O)O	0.5	-5.7	41.7*	-2.6	1
CC(C)Cc1nnc(NC(=O)CCC(=O)Nc2ccc(F)cc2)s1	-1.1	0.1	3.8	51.1*	1
CC(C)(C)c1ccc(CNc2ccc([N+](=O)[O-])cn2)cc1	-5.7	7.4	20.6	-4.6	1.1
CC(C)(C)n1nnnc1C(c1ccc(C(F)(F)F)cc1)N(Cc1ccc(F)cc1)Cc1ccco1 (stereo not given)	3.0	-0.8	32.2*	-1.6	1
O=C(Nc1c(-c2ccccc2)nc2ccccn12)c1cccs1	-3.0	-3.4	39.3*	-13.0	1
COc1cc(C2OCC3C(c4ccc(OC5OC(CO)C(O)C(O)C5O)c(OC)c4)OCC23)ccc1O (stereo not given)	1.2	9.9	1.9	63.5*	1
COc1ccc(CC(=O)N2CCN=C2SCc2cccc([N+](=O)[O-])c2)cc1	3.1	-1.0	-10.4	-4.0	1
CCOc1ccc(-n2c(=S)sc3c(=O)[nH]c(SCC(=O)C(C)(C)C)nc32)cc1	1.6	1.3	32.9*	-4.8	1
CCOC(=O)C(C(=O)OCC)N(C#N)c1nc(N(C)C)nc(N(C)C)n1	-1.6	10.3	0.1	-8.3	1
CCOC(CCn1c(SCc2cccc([N+](=O)[O-])c2)nc2ccccc2c1=O)OCC	-3.0	-7.2	-0.2	-10.8	1
COc1ccc(CC2(CO)CCN(Cc3ccc4nsnc4c3)CC2)cc1	-3.0	-6.7	0.2	-6.8	1
Cc1ccc(C(C)C)cc1OCCCCN1CCCC1	-7.4	-2.8	-22.0	-7.7	1.1
O=c1c(-c2ccccc2)c(O)cc(-c2ccncc2)n1-c1ccc(Cl)cc1	-1.2	2.0	4.5	-8.4	1
Cc1cccc2c1-c1sc(C(=O)Nc3nccs3)cc1CO2	-5.6	-3.0	82.4*	-8.8	1.1
COc1ccc(/C=N\NC(=O)c2ccc(=O)[nH]n2)cc1O	5.5	-8.5	0.3	-9.6	0.9
C#CCNC(=O)C1=C[C@@H](c2ccc(C(F)(F)F)cc2)C[C@@H](OCCCCO)O1	-1.6	-3.2	-2.4	-7.1	1
COc1cc(C(=O)O)ccc1OCC(=O)N1CCOCC1	-3.6	-6.2	-1.0	-10.0	1
COc1ccc(O)c(/C=N/n2c(-c3ccco3)csc2=Nc2cccnc2)c1	-1.4	-24.0	-2.2	-14.1	1
Cc1cccc(/C(N)=N/OC(=O)COc2ccc(Cl)cc2)c1	1.9	-0.5	35.5*	2.4	1
SMILES	TNAP inh hiacc	PKD1 kinase inh	Arbovirus anti	TNAP inh no acc	TNAP act hiacc
CCOc1ccc(NS(=O)(=O)c2ccc(NS(=O)(=O)c3ccc(SC)cc3)cc2)cc1	-2.4	-1.8	-38.1	0.0	1
COc1ccc(Sc2nc(-c3ccccc3)ncc2C(=O)O)cc1	-2.6	7.7	6.9	-3.2	1
CCN1/C(=C\C(=S)Nc2ccccc2)Sc2ccccc21	4.7	-8.6	9.9	8.7	1
CCOC(=O)c1c(-c2ccc(C)cc2)csc1NC(=O)C1CC=CCC1C(=O)O (stereo not given)	-5.3	0.0	35.4*	4.5	1.1
CN1OC(c2ccccc2)=C(CO)C1c1ccccc1 (stereo not given)	-1.9	-8.1	-2.0	-3.2	1
CC(C)(C)c1ccc(N/N=C(\C#N)S(=O)(=O)C(C)(C)C)cc1	-1.9	0.8	33.7*	-3.0	1
CN1CCN(C(=S)NC(=O)c2ccc(Cl)cc2)CC1	-1.5	-4.8	81.5*	-2.1	1
COc1ccc(/C=C2/C(=O)N(CC3CCCO3)C(=S)N2C)c(OC)c1 (stereo not given)	6.3	5.0	51.9*	-2.3	0.9
CCc1ccc(C(=O)Nc2ccc(S(=O)(=O)Nc3nc(C)cc(C)n3)cc2)o1	-2.2	-3.0	106.0*	-9.9	1
N=C(N)SCc1nc2ccccc2c(=O)n1-c1ccccc1	4.2	15.4	30.3*!	-12.1	1
N#CC(C#N)=Cc1cc2ccccc2nc1N1CCCCC1	-4.0	6.7	32.0*	-9.6	1
CCOC(=O)c1c(NC(=O)c2c(C(=O)O)cccc2[N+](=O)[O-])sc(C)c1C	-3.3	-9.9	2.4	-18.7	1
COc1ccc(CNc2nc(-c3cccnc3)nn2C(C)=O)cc1	-1.4	-3.5	-3.5	25.1	1
COc1ccc(/C=N/NC(=O)c2ccc(O)cc2O)cc1CSc1ccccn1	-1.4	5.0	-5.0	-3.5	1
COc1ccc(-c2[nH]ncc2CN2CCCC2c2nonc2C)c(F)c1 (stereo not given)	-5.8	-3.7	1.1	51.3*	1.1
Cc1c(C(=O)O)oc2c1/C(=N\O)CC(C)(C)C2	-2.0	-1.1	-8.6	-5.6	1
C/C(=N\NC(=O)c1ccccc1O)C1C(=O)c2ccccc2C1=O	12.2	1.8	17.6	59.8*	0.9
CC(C)(C)c1c(Cl)c(O)c(-c2ccccc2)c(=O)n1-c1ccccc1	6.3	-1.3	84.4*	3.2	0.9
COc1ccc2c(Cl)c(C(=O)N/N=C3\CCCC(=O)C3)sc2c1	-0.3	-5.9	-18.1	-18.3	1
COC(=O)c1ccsc1NC(=O)C1COc2ccccc2O1 (stereo not given)	-3.8	-12.8	31.5*	-8.1	1
COc1ccccc1-c1nc(SCc2ccccn2)n[nH]1	-1.4	.	-1.5	84.3*	1
COc1ccc(-c2[nH]ncc2CN2CCC(OCc3cccnc3)CC2)c(F)c1	-6.6	6.4	-3.4	74.0*	1.1
OCC1CCCCN1C(=S)Nc1cccc(Cl)c1 (stereo not given)	-6.7	-5.0	0.0	-11.4	1.1
O=C(CC(=O)NN=C1CCCCCC1)NCc1cccnc1	-4.7	-4.6	13.3	-12.5	1
CN1CCC(N(C)C(=O)CCc2nc3ccccc3n2-c2ccccc2)CC1	-4.6	2.7	8.2	1.1	1
N#C/C(=C\c1ccncc1)c1nc2ccccc2c(=O)[nH]1	2.8	-3.0	4.8	54.5*	1
CCOc1cc(/C=C2\SC(=S)N(Nc3ccccc3)C2=O)ccc1O	49.4	4.0	-30.2	37.9	0.5
